This passage reports activation results from PubChem BioAssay AID624467 (The Scripps Research Institute Molecular Screening Center, 2012).

The whole screen tested about 360,000 compounds, of which about 3,600 (1%) were called active.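 The calls were made as follows: active = activation above the mean activation of all test compounds in the run plus 3 SD (cut at about 38% in these data); inactive = the rest.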 For the sample, actives were picked, then their nearest neighbours and some compounds at random.

Sequence of Trace amine-associated receptor 1 (Homo sapiens) (Q96RJ0 whole entry, looked up): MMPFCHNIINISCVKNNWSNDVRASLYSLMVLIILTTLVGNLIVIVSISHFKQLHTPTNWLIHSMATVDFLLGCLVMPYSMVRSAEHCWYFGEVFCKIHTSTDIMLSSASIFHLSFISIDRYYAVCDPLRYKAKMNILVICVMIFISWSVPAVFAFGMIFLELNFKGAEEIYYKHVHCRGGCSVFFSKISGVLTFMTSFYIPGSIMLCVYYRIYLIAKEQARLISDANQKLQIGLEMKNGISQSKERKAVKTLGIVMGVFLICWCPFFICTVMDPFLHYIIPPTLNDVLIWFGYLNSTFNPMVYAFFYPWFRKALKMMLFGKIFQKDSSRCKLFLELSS

This test deals with Trace amine-associated receptor 1 (Homo sapiens) (UniProt Q96RJ0). In words: human TAAR1 agonists, primary screen, Fluo-8 calcium fluorescence, CHO RD-HGA16 cells (AID 624467). To be noted: CHO RD-HGA16 TAAR1, Fluo-8 calcium fluorescence; at 3 µM; hits give high values; vehicle wells 0%, saturating PEA agonist 100%. The method in brief:
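System: CHO-derived RD-HGA16 cells with stable Gα16 and human TAAR1 / Times: 17-24 h plating, Fluo-8 75 min 37 °C, 30 min RT / Technique: calcium-sensitive Fluo-8 signal, excitation 470-495, emission 515-575 nm / Measure: % activation relative to PEA EC100 response / Benchmarks: DMSO and PEA EC100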
`COc1cc(/C=N\NC(=O)c2nonc2N)c(OC)cc1Br`: the activation was 1.69% (inactive).
Then `COC(=O)c1c(-c2ccc(OC)cc2)c2c(c3c4cc(OC)ccc4n(S(=O)(=O)c4ccc(F)cc4)c13)C(=O)N(C)C2`, with -0.58% (inactive); and `COc1ccc(S(=O)(=O)Nc2ccc3c(c2)C(=O)N([C@H](C)CO)C[C@H](C)[C@@H](CN(C)C)OCCCC[C@H](C)O3)cc1`, with 1.27% (inactive); and `COc1ccc(C(C(O)C(=O)c2c[nH]c3ccccc23)N2CCN(c3ccccc3)CC2)cc1` (stereo not given), with 39.9% (active).
The figure for `NS(=O)(=O)c1ccc(NC(=S)N2CCCC2)cc1` is 0.52% (inactive); for `CCCOc1ccc(F)cc1-c1cc(C(=O)NCc2ccc(F)cc2)[nH]n1` it is 3.61% (inactive).
The figure for `CCN(CC)CCCC(C)n1c2nc(=O)[nH]c(=O)c-2nc2cc(Cl)ccc21` (stereo not given) is 244% (active).
In the case of `COC(=O)c1ccc2nc(-c3ccc(OC)c(OC)c3)c(Cc3ccccc3)n2c1`, the activation is -2.01% (inactive).
The figure for `CCC(c1nnnn1Cc1ccco1)N(CCc1ccccc1)Cc1cc2cccc(C)c2[nH]c1=O` (stereo not given) is 43.8% (active).
Then `COc1ccc(CNC(=O)COC(=O)C(CCSC)N2C(=O)c3ccccc3C2=O)cc1` (stereo not given), with 9.85% (inactive).
The figure for `CN(c1ccccc1)S(=O)(=O)c1ccc(C(=O)NCc2cccnc2)cc1` is 3.27% (inactive).
In the case of `CCC(C)NC(=O)/C=C/c1ccc(S(=O)(=O)NCc2ccco2)cc1` (stereo not given), the activation was 0.26% (inactive).
Then `O=C(NCCOc1ccccc1F)Nc1ccc(Br)cc1`, with 12% (inactive); and `CC1CCCCC1NC(=O)CSc1nnc(N)s1` (stereo not given), with 9.77% (inactive); and `CC(=O)N1Cc2cc(C(=O)NCc3cccc(F)c3)nc(-c3cccc(C4=CCCC4)c3)c2[C@H]1CCO`, with 1.95% (inactive).
The figure for `Cc1ccc(Cl)cc1N1CCN(C(=O)c2cccc3c(=O)c(C)c(-c4ccccc4)oc23)CC1` is 78% (active).
Take `Fc1ccc(-n2c(Cc3ccccc3)nnc2SCc2nc(-c3ccc(Cl)cc3)no2)cc1`: the activation is 2.7% (inactive).
Then `NS(=O)(=O)c1ccc(NC(=S)NC(=O)c2cccnc2)cc1`, with 0.75% (inactive); and `COCCCNC(=O)C[C@H]1C[C@@]2(C(=O)OC)C(=C[C@H](C(C)(C)C)O[C@@H]2C)N(Cc2ccc3c(c2)OCO3)C1=O`, with 0.46% (inactive); and `Cc1cccc(CN2CCC(CNC(=O)Nc3ccc(F)c(Cl)c3)CC2)c1`, with 39.9% (active).
Then `O=C(CSc1nc(-c2ccco2)cc(C(F)(F)F)n1)N1CCc2ccccc2C1`, with 19.4% (inactive); and `O=C1C2(c3ccccc3)CN(CCCO)CC1(c1ccccc1)CN(CCCO)C2`, with 2.41% (inactive).
The figure for `O=C(O)C1C2C=CC(O2)C1C(=O)Nc1ccccn1` (stereo not given) is 2.36% (inactive).
In the case of `NCCCNC(=S)NCCCN(Cc1ccc(Cl)cc1)c1ccc(Br)cn1`, the activation was 24.3% (inactive).
The figure for `CCC(C)NC(=O)c1ccc(NC(=O)CC2SC(N3CCCCC3)=NC2=O)cc1` (stereo not given) is 1.77% (inactive); for `CCCCNc1cccc2c1S(=O)(=O)N[C@@H](C)CO2` it is -1.01% (inactive); for `COc1ccc(NC(=S)N2CCc3cc(OC)c(OC)cc3C2)cc1` it is 2.44% (inactive).
Then `COc1ccc2c(c1)CCc1c(C(=O)N3CCc4ccccc4C3)noc1-2`, with 13.8% (inactive).
Then `O=C(Cn1c(N2CCN(C/C=C/c3ccccc3)CC2)nc2ccccc21)c1ccccc1`, with 7.57% (inactive); and `Cc1ccc(C(=O)CCC(=O)N(C)CC(=O)Nc2c(Cl)cccc2Cl)cc1`, with -0.39% (inactive).
For `CC(C)(C)OC(=O)N1CCN(C(=O)c2[nH]c(C(F)(F)F)nc2-c2ccccc2)CC1`, the activation was 1.1% (inactive).
`Cc1ccc2c(c1)NCC(C(=O)NC1CCC(C)CC1)O2` (stereo not given): the activation was -0.02% (inactive).
Then `COc1ccccc1N1CCN(C(=O)c2cn(-c3ccccc3)nc2-c2cccnc2)CC1`, with 19.1% (inactive); and `CC(=O)C1=C(C)N(Cc2ccc(Cl)cc2)C(=S)NC1c1ccc(F)cc1` (stereo not given), with -0.39% (inactive).
The figure for `CCCCc1c(-c2ccc(Br)cc2)ncn1CCc1ccccc1OC` is 48% (active).
The figure for `CCOc1ccc(NC(=O)N2CC=C(n3c(=O)[nH]c4ccccc43)CC2)cc1` is 15.9% (inactive); for `COc1ccc(C(CNC(=O)c2cccc(S(=O)(=O)Nc3ccc(Br)cc3)c2)N(C)C)cc1` (stereo not given) it is 40.2% (active).
With `COc1ccc(S(=O)(=O)N2CCN(C(C)C(=O)Nc3ccc(C(C)C)cc3)CC2)cc1` (stereo not given), the activation is 0.11% (inactive).
The figure for `Nc1nonc1-n1nnc(C(=O)N/N=C/c2ccc(Cl)cc2)c1-c1ccc2c(c1)OCO2` is 133% (active).
In the case of `O=C(NCCc1ccccc1)C1CC1`, the activation was 20.1% (inactive).
On to `CCCCCCCCCCOC(=O)Cn1c(COc2ccc(C)cc2)[n+](C)c2ccccc21`, for which the activation was 74.1% (active).
Then `O=P(O)(CP(=O)(c1ccccc1)c1ccccc1)c1ccccc1`, with 12.7% (inactive); and `C=CCOc1ccccc1/C=N/NC(=O)Cc1ccccc1`, with 3.06% (inactive); and `Nc1ncnc2c1ncn2C1OC(CO)CC1O` (stereo not given), with 1.93% (inactive).
`CCC(Sc1nncn1C)C(=O)Nc1nnc(-c2ccc(Cl)cc2)s1` (stereo not given): the activation is 0.73% (inactive).
Then `O=C(COC(=O)c1ncc(Cl)c(Cl)c1Cl)NNC(=O)c1ccccc1`, with 4.83% (inactive).
Then `CCCCSc1nc2c(c(=O)n1CC)SC(C)C2` (stereo not given), with 10% (inactive); and `NC(N)=Nc1nc2ccc(Br)cc2c(=O)[nH]1`, with 10.5% (inactive); and `COc1ccc(OC)c(C(c2nnnn2C(C)(C)C)N2CCc3ccccc3C2)c1` (stereo not given), with 64.7% (active).
The figure for `CCOC(=O)C1=C(O)/C(=C/c2cc(C)n(-c3ccccc3)c2C)N=C1C` is 8.89% (inactive); for `C=CC1=CCN(S(=O)(=O)C(C)(C)C)[C@@H]1CCO` it is 3.56% (inactive).
For `CCS(=O)(=O)N1CCN(C(=O)c2cccs2)CC1`, the activation was 3.03% (inactive).
In the case of `COC(=O)[C@@H](Cc1ccccc1)NC(=O)NCCc1ccccc1`, the activation was -0.6% (inactive).
Then `COC(=O)c1c(-c2ccc(OC)cc2)c2c(c3c4ccccc4n(S(=O)(=O)c4ccc(C)cc4)c13)C(=O)N(C)C2`, with -0.97% (inactive).
As to `Cc1ccc(C2NC(C(=O)O)CS2)cc1` (stereo not given), the activation was 6.54% (inactive).
Turning to `COC(=O)C1=C(C)N(Cc2ccc(C(F)(F)F)cc2)C(=NCc2ccccc2)NC1c1ccccc1C(F)(F)F` (stereo not given), the activation is 5.43% (inactive).
Then `N#CC1(NC(=O)COC(=O)CCN=C2NS(=O)(=O)c3ccccc32)CCCCC1`, with 1.14% (inactive).
Then `Cc1cc2nc3c(=O)n(Cc4ccccc4)c(=O)[nH]c3nc2cc1N`, with 53.8% (active); and `Cc1cccc(N(C(=O)c2ccc(CN3CCOCC3)o2)C(C(=O)NC2CCCCC2)c2ccc(F)cc2)c1` (stereo not given), with 0.09% (inactive).
Turning to `CCCCn1c(-c2cccc(C)c2)nc2cc3[nH]c(=O)c(C(C)C)nc3cc21`, the activation is 14.7% (inactive).
Then `CCOc1ccc(Br)cc1S(=O)(=O)Nc1ccc(S(=O)(=O)Nc2cc(C)on2)cc1`, with -0.13% (inactive); and `NC(c1csc(NC(=O)Nc2cccc(C(F)(F)F)c2)n1)C1CCCCC1` (stereo not given), with 39% (active).
The figure for `COCCN1C(=O)N(c2ccc(Cl)cc2)C(=O)C1CC(=O)Nc1cc(OC)cc(OC)c1` (stereo not given) is 18.5% (inactive); for `S=C(Nc1ccc(Br)cc1)NC1CCN(Cc2ccccc2)CC1` it is 63% (active).
The figure for `CN(C)C(CNC(=O)c1cccc(S(=O)(=O)Nc2ccc(Br)cc2)c1)c1ccco1` (stereo not given) is 16.7% (inactive); for `CN1C(=O)C(Br)(Br)CC1c1cccnc1` (stereo not given) it is 0.34% (inactive).
For `c1ccc(Nc2nc(N3CCOCC3)c3ccccc3n2)cc1`, the activation was 98.4% (active).
Then `CC(=O)C1=C(C)N(Cc2ccccc2)C(=S)NC1c1cccc(Br)c1` (stereo not given), with -0.24% (inactive).
For `CC(C)(C)NC(=O)c1cccc(NC(=O)Cc2ccc(Br)cc2)c1`, the activation is 2.23% (inactive).
In the case of `COc1ccc(CNS(=O)(=O)c2cc(Br)ccc2Br)cc1`, the activation is 3.49% (inactive).
Then `Cc1ccc2nc(-c3ccc(CN4CCC(n5cc(-c6ccccc6)[nH]c5=O)CC4)cc3)c(-c3ccccc3)nc2c1`, with 1.53% (inactive); and `Cc1ccc(NC(=O)Cn2sc3ccccc3c2=O)cc1`, with 37.5% (active).
For the compound `O=C(O)C1CCN(S(=O)(=O)N2CCOCC2)CC1`, the activation is 7.75% (inactive).
Then `Cc1ccc(C)c(CN2CCC(CNC(=O)Nc3ccc(C)c(F)c3)CC2)c1`, with 2.76% (inactive); and `COC(=O)[C@]12C[C@H](CC(=O)NCc3ccccc3)C(=O)N(CCC3=CCCCC3)C1=C[C@H](C(C)(C)C)O[C@@H]2C`, with -2.08% (inactive); and `NS(=O)(=O)c1ccc(CCNC(=O)NC2CCCCC2)cc1`, with 1.51% (inactive).
As to `N=C1C(c2nc3ccccc3[nH]2)=C(O)CN1NC(=O)c1c[nH]c2ccccc12`, the activation was 41.7% (active).
The figure for `COC(=O)[C@H](CCSC)NC(=O)Nc1ccc(OC)cc1` is -1.88% (inactive); for `O=S1(=O)c2ccc(Br)cc2-n2nncc2CN1Cc1cccc(Cl)c1` it is 1.66% (inactive).
The figure for `O=C(C[C@@H]1C/C=C\CCC(=O)OC[C@@H]2CCCN2C1=O)NCCO` is 13.4% (inactive); for `Cc1ccc2nc(C)c3c(c2c1)N(c1ccccc1)CC3` it is 1.22% (inactive).
Then `COc1ccc(OC)c(NC(=O)CSc2nc3cccnc3n2C)c1`, with 1.87% (inactive); and `CC1CCN(C(=O)CCc2nnc3ccc(NCc4ccco4)nn23)CC1`, with 6.46% (inactive); and `Cc1cccc(CCNS(=O)(=O)c2ccc(S(=O)(=O)NC3CCCC3)cc2)c1`, with 42.8% (active).
As to `Cc1ccc2cc(C)c(N3CCC(C)CC3)nc2c1`, the activation is 17.1% (inactive).
Consider `O=C(NNC(=S)NC(=O)c1cn(-c2ccccc2)nc1-c1ccccc1)c1ccncc1`, for which the activation was 118% (active).
As to `COc1ccccc1-c1ccc([C@@H]2C[C@H]3[C@H](CON3C)CN2S(=O)(=O)c2cc(Cl)cc(Cl)c2)cc1`, the activation is 0.17% (inactive).
Then `CC(C)[C@H](NC(=O)N1CCn2c1nc1ccccc12)C(=O)NCc1ccc2c(c1)OCO2`, with 3.58% (inactive).
The figure for `O=C(NN=Cc1ccccc1O)NN=Cc1ccccc1O` is 43.2% (active).
For `CCc1ccc(NC(=O)N2CCc3ccccc3C2)cc1`, the activation is 31% (inactive).
